Test results taken from paper PMC3501882 (Diabetes, 2012).
Residues, ends and D or L forms follow the SMILES beside them.

Legend:
[1] = type: physicochemical; conditions: poorly soluble peptides were used as suspensions in assays
[2] = test system: BDC-2.5 T-cell clone; experiment: IFN-γ response of T-cell clone to antigen; type: cell-based, NOD mouse; conditions: for IFN-γ response of BDC-2.5 to peptide (in words): increasing peptide concentrations, before and after TGase treatment, Fig. 1B, 1C
[3] = test system: guinea pig transglutaminase; conditions: increasing putrescine 0.06–15.6 mmol/L in the reaction mixture; gel lanes 2–10
[4] = test system: PD-12.4.4 T-cell clone; experiment: IFN-γ response of insulin-reactive T-cell clone to antigen; type: cell-based, NOD mouse; conditions: for IFN-γ response of PD-12.4.4 to peptide (in words): increasing peptide concentrations, Fig. 1A, 1D
[5] = test system: CD4 T cells from BDC-2.5 TCR-Tg mice; experiment: T-cell proliferation assay; type: cell-based, mouse; conditions: for Proliferative response of BDC-2.5 TCR-Tg CD4 T cells (in words): Fig. 2A, WE14 at 200 μg/mL (120 μmol/L)
Method in brief: (§1)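 Spleen cells from TCR-transgenic NOD mice (2–5 months old) labeled with 2.5 μmol/L CFSE. Cultured at 1 × 10^6/well with peptide antigen, medium, or anti-CD3ε 0.1 μg/mL for 4 days. Cells stained for CD4 and analysed by flow cytometry, gated on CD4/lymphocyte events. Read-out: percentage of divided cells, mean and SD per mouse over two independent experiments.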

[6] = test system: CD4 T cells from BDC-6.9 TCR-Tg mice; experiment: T-cell proliferation assay; type: cell-based, mouse; conditions: Fig. 2A; negative control T cells
Method in brief: as §1

| Solubility in water (in words) [1] | Compound | IFN-γ response of BDC-2.5 to peptide (in words) [2] | IFN-γ response of PD-12.4.4 to peptide (in words) [4] | Proliferative response of BDC-2.5 TCR-Tg CD4 T cells (in words) [5] | further results |
| --- | --- | --- | --- | --- | --- |
| – | NCCCCN [putrescine] | – | – | – | Effect of putrescine on antigenicity of β-Mem positive control antigen ([2]; data not shown): did not affect the antigenicity; Effect of inhibitor in TGase reaction on BDC-2.5 response to converted peptide ([2]; increasing putrescine 0.06–15.6 mmol/L, Fig. 6A top, lanes 2–10): diminished T-cell responses; Effect of inhibitor on TGase-catalysed WE14 oligomerization [3]: decreasing peptide oligomerization |
| only poorly soluble in water | DTKVMKCVLEVISD [ChgA29–42] | not antigenic | not antigenic at higher or lower peptide concentrations | no proliferative response | Effect of TGase treatment on antigenicity of the peptide ([2]; BDC-2.5 (for WE14 also BDC-10.1 and BDC-9.46), IFN-γ ELISA): did not lead to an increase of antigenicity; IFN-γ response of PD-12.4.4 to peptide at 66 μg/mL ([4]; 66 μg/mL (42 μmol/L), in the absence of TGase): very small PD-12.4.4 response; Proliferative response of BDC-6.9 TCR-Tg CD4 T cells (in words) [6]: no proliferative response |
| – | EKAHRPIWARMDAKK | – | – | responded | – |
| only poorly soluble in water | FVKQHLCGSHLVEALYLVCGERGFFYTPMS [insulin B-chain] | remain inactive | responded | – | Effect of TGase treatment on PD-12.4.4 response ([4]; Fig. 1D): not increased significantly |
| – | KCNTATCATQRLANFLVRSS [KS20] | remain inactive | did not respond | no proliferative response | Effect of TGase treatment of the peptide on T-cell proliferation ([5]; any peptide concentration tested, data not shown): did not alter the T-cell proliferation responses; Proliferative response of BDC-6.9 TCR-Tg CD4 T cells (in words) [6]: no proliferative response |
| solubilized directly in sterile water | WSRMDELAKELTAE [WE14-Q6E] | no better than unmodified WE14 | – | – | – |

| Compound | Solubility in water (in words) [1] | IFN-γ response of BDC-2.5 to peptide (in words) [2] | IFN-γ response of PD-12.4.4 to peptide (in words) [4] | Proliferative response of BDC-2.5 TCR-Tg CD4 T cells (in words) [5] | further results |
| --- | --- | --- | --- | --- | --- |
| CSCC[C@H](NC(=O)[C@H](CCCNC(=N)N)NC(=O)[C@H](CO)NC(=O)[C@@H](N)Cc1c[nH]c2ccccc12)C(=O)N[C@@H](CC(=O)O)C(=O)N[C@@H](CCC(N)=O)C(=O)N[C@@H](CC(C)C)C(=O)N[C@@H](C)C(=O)N[C@@H](CCCCN)C(=O)N[C@@H](CCC(=O)O)C(=O)N[C@@H](CC(C)C)C(=O)N[C@H](C(=O)N[C@@H](C)C(=O)N[C@@H](CCC(=O)O)C(=O)O)[C@@H](C)O [WE14] (H-WSRMDQLAKELTAE-OH) | solubilized directly in sterile water | – | – | – | – |
